Consider 19 compounds from ChEMBL document CHEMBL4619701, “Neutral analogs of the heat shock protein 70 (Hsp70) inhibitor, JG-98” (Bioorg Med Chem Lett, 2020).

For series [1], the system named is PC-3. Kind of series: Antiproliferative activity against human PC3 cells assessed as cell growth inhibition. It counts as functional, cell-based.
The test system of series [2] is CWR22R. Kind of series: Antiproliferative activity against human 22Rv1 cells assessed as cell growth inhibition. It counts as functional, cell-based.
Series [3] deals with MCF7. Briefly: Antiproliferative activity against human MCF7 cells assessed as cell growth inhibition. It counts as functional, cell-based.
Series [4] concerns PC-3. Kind of series: Potency index, ratio of JG-98 IC50 to compound IC50 for human PC3 cells. It counts as functional.
Series [5] concerns CWR22R. Kind of series: Potency index, ratio of JG-98 IC50 to compound IC50 for human 22Rv1 cells. It counts as functional.
Series [6] deals with CWR22R. Kind of series: Inhibition of HSP70 in human 22Rv1 cells assessed as reduction in c-Raf1 protein level at 0.3 to 5 uM measured after 24 hrs by Western blot analysis. It counts as cell-based. The procedure, abridged: (§1)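 22Rv1 cells were treated for 24 h at the indicated concentrations, then lysed and analysed by western blot for the named protein. Blots are representative of at least two independent experiments. Quantifications are averages of at least two independent experiments, with error bars as S.E.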
Background: Immunoblotting shows a protein as a band on a membrane.

Series [7] is described as follows: Inhibition of HSP70 in human 22Rv1 cells assessed as induction of heat shock response by measuring HSP72 level measured after 24 hrs by Western blot analysis. It counts as cell-based. The conditions noted are these: cwr22r. The method in brief:
as §1

For series [8], the system named is CWR22R. Kind of series: Inhibition of HSP70 in human 22Rv1 cells assessed as reduction in CDK4 protein level at 0.3 to 5 uM measured after 24 hrs by Western blot analysis. It counts as cell-based. The procedure, abridged:
as §1

Series [9] concerns CWR22R. Kind of series: Inhibition of HSP70 in human 22Rv1 cells assessed as reduction in Akt-1 protein level at 0.3 to 5 uM measured after 24 hrs by Western blot analysis. It counts as cell-based. The procedure, abridged: as §1
Series [10] in a line: Inhibition of HSP70 in human 22Rv1 cells assessed as induction of heat shock response by measuring HSP90 level at 0.3 to 5 uM measured after 24 hrs by Western blot analysis. It counts as cell-based. The conditions noted are these: cwr22r. The procedure, abridged:
as §1

For series [11], the system named is CWR22R. Kind of series: Inhibition of HSP70 in human 22Rv1 cells assessed as reduction in HuR protein level at 0.3 to 5 uM measured after 24 hrs by Western blot analysis. It counts as cell-based. The procedure, abridged:
as §1

Series [12] concerns MCF7. Kind of series: Potency index, ratio of JG-98 IC50 to compound IC50 for human MCF7 cells. It counts as functional.

Molecules are shown by their SMILES.

As for `c1ccc(Nc2nc(-c3nc4ccccc4s3)cs2)nc1`, the IC50 (usually the concentration that inhibits the measured activity by half) in the series on PC-3 [1] amounted to 6700 nM; with CWR22R [2], 3200 nM; in the series on MCF7 [3] it was 3600 nM.
For `c1ccc(Nc2cccc(-c3nc4ccccc4s3)c2)nc1` the same measures were 4800 nM, 13000 nM and 13000 nM.
Turning to `CCn1c(=O)/c(=C2\Sc3ccc(OC)cc3N2C)s/c1=C\c1ccncc1Nc1ccccc1Cl`, the IC50 came to 760 nM with PC-3 [1], 500 nM in the series with CWR22R [2] and 710 nM in the series with MCF7 [3].
For `CCn1c(=O)/c(=C2\Sc3ccc(C)cc3N2C)s/c1=C\c1ccncc1Nc1ccccc1F`, the “Ratio IC50” value with PC-3 [4], in the series on CWR22R [5] and in the series on MCF7 [12] was 7 - 10 each time. For the same compound, the IC50 with PC-3 [1] came out at 70 nM; in the series on CWR22R [2], 150 nM; with MCF7 [3], 100 nM. The inhibition in the series with CWR22R [6], in the series on CWR22R [8], in the series with CWR22R [9] and with CWR22R [11] was 50% in each case. Also, the “inhibition (INH)” value in series [7] and in series [10] was “Not Active” each time.
For `CCn1c(=O)/c(=C2\Sc3cc(F)ccc3N2C)s/c1=C\c1ccncc1Nc1ccccc1F`, the IC50 in the series with PC-3 [1] came to 260 nM; with CWR22R [2] it was 150 nM; in the series on MCF7 [3] it was 230 nM.
For `CCn1c(=O)/c(=C2\Sc3cc(F)ccc3N2C)s/c1=C\c1ccncc1Nc1ccccc1Cl` the same measures were 1200 nM, 490 nM and 1300 nM.
For `CCn1c(=O)/c(=C2\Sc3cc(F)ccc3N2C)s/c1=C\c1ccncc1Nc1ccccc1C` the same measures were 2300 nM, 2300 nM and 1300 nM.
For `CCn1c(=O)/c(=C2\Sc3ccc(OC)cc3N2C)s/c1=C\c1ccncc1Nc1ccccc1C` the same measures were 370 nM, 410 nM and 420 nM.
For the compound `CCn1c(=O)/c(=C2\Sc3ccccc3N2C)s/c1=C\c1ccncc1Nc1cc(C)ccc1C`, the IC50 with PC-3 [1] stood at 2000 nM; with CWR22R [2], 1800 nM; in the series on MCF7 [3], 1700 nM.
For `c1ccc(Nc2nc(-c3nc4ccccc4s3)cs2)cc1` the same measures were 5500 nM, 6900 nM and 7600 nM.
Turning to `CCn1c(=O)/c(=C2\Sc3ccc(OC)cc3N2C)s/c1=C\c1ccncc1Nc1ccccc1F`, the IC50 was found to be 100 nM in the series with PC-3 [1], 190 nM in the series with CWR22R [2] and 130 nM in the series on MCF7 [3].
On to `CCn1c(=O)/c(=C2\Sc3ccc(C)cc3N2C)s/c1=C\c1ccncc1Nc1ccccc1C`, for which the IC50 with PC-3 [1] was 330 nM; in the series on CWR22R [2], 480 nM; in the series with MCF7 [3] it was 400 nM.
For `CCn1c(=O)/c(=C2\Sc3ccc(C)cc3N2C)s/c1=C\c1ccncc1Nc1ccccc1Cl`, in that order: 500 nM, 350 nM and 650 nM.
Take `CCn1c(=O)/c(=C2\Sc3ccccc3N2C)s/c1=C\c1ccncc1Nc1ccccc1C`: the values for the IC50 in the series with PC-3 [1], with CWR22R [2] and in the series with MCF7 [3] were 1200 nM, 470 nM and 990 nM, respectively.
As to `CCn1c(=O)/c(=C2\Sc3ccccc3N2C)s/c1=C\c1ccncc1Nc1cc(F)ccc1F`, the IC50 with PC-3 [1] amounted to 1200 nM; in the series on CWR22R [2] it was 1100 nM; in the series with MCF7 [3], 1500 nM.
As to `CCn1c(=O)/c(=C2\Sc3ccccc3N2C)s/c1=C\c1ccncc1Nc1ccccc1Cl`, the IC50 in the series with PC-3 [1] was found to be 780 nM; in the series with CWR22R [2] it was 460 nM; in the series on MCF7 [3] it was 750 nM.
For `COc1ccc(Cl)c(Nc2cccc(-c3nc4ccccc4s3)c2)c1` the same measures were 2200 nM, 2100 nM and 710 nM.
For `CCc1ccc2c(c1)S/C(=c1/s/c(=C\c3ccncc3Nc3ccccc3F)n(CC)c1=O)N2C` the same measures were 2200 nM, 1200 nM and 1200 nM.
For `CCn1c(=O)/c(=C2\Sc3ccccc3N2C)s/c1=C\c1ccncc1Nc1ccccc1F`, in that order: 360 nM, 300 nM and 330 nM.
